Among the data in ChEMBL document CHEMBL4613300, “Pharmacophore-Based Virtual Screening for Identification of Negative Modulators of GLI1 as Potential Anticancer Agents” (ACS Med Chem Lett, 2020) are IC50, inhibition and Activity values, retold here.

Each structure is given as a SMILES string. Calls of active or inactive are those of the source. No cut-off for these calls is given here.

For series [1], the system named is A-375. Put plainly: Antiproliferative activity against human A375 cells assessed as reduction in cell viability incubated for 72 hrs by trypan blue or crystal violet staining based assay. In kind it is functional. The note with it: Homo sapiens, A-375, 72 h; read-out: IC50.
For series [2], the target named is T1, Zinc finger protein GLI1 (Homo sapiens) (UniProt P08151).
T1 sequence (whole entry): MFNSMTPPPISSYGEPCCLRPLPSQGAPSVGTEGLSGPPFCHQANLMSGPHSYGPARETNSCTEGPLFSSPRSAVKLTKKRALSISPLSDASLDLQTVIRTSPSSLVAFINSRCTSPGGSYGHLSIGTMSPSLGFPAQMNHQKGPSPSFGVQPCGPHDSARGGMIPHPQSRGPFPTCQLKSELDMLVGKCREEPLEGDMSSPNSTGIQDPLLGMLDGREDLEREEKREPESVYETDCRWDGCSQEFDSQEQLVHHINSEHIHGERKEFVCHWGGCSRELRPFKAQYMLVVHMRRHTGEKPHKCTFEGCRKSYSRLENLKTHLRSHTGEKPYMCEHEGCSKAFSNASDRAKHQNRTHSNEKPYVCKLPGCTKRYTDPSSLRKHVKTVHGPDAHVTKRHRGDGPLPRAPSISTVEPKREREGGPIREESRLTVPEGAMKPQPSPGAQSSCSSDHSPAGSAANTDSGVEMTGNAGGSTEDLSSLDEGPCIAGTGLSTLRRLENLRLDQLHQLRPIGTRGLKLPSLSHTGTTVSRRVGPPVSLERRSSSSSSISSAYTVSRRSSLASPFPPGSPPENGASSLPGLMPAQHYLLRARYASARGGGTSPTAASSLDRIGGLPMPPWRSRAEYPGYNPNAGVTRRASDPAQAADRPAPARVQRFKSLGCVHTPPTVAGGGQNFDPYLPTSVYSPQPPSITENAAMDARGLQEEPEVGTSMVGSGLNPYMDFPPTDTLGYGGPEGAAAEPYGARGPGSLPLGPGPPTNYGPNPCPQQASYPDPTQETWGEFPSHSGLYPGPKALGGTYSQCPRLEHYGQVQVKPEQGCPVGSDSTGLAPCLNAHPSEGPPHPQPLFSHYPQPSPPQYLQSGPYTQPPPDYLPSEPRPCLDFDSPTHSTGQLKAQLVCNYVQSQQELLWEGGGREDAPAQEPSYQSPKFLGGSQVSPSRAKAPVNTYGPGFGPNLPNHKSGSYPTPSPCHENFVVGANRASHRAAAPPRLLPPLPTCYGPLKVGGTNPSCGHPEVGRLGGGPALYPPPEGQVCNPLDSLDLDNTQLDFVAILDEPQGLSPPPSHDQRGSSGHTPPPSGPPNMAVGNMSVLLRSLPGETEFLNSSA
Put plainly: Inhibition of GLI1 transcriptional activity in human A375 cells assessed as downregulation of HIP1 mRNA expression at 5 uM incubated for 48 hrs by qPCR analysis. The conditions noted are these: A-375. In kind it is cell-based. Put shortly:
(§1)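 A375 cells treated with compound (5 μM) or DMSO for 48 h. mRNA measured by qPCR as gene/(mean of HPRT and EIF2α) ratio, DMSO control set to 1. Mean ± SD.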

The target of series [3] is T1, Zinc finger protein GLI1 (Homo sapiens). The series is described as follows: Inhibition of GLI1 transcriptional activity in human A375 cells assessed as downregulation of GLI1 mRNA expression at 5 uM incubated for 48 hrs by qPCR analysis. In kind it is cell-based. The conditions noted are these: A-375. Put shortly:
as §1
Background: In qPCR the cycle at which signal appears reflects the starting amount.

The target of series [4] is T2, Zinc finger protein GLI1 (Mus musculus) (UniProt P47806).
T2 sequence (whole entry): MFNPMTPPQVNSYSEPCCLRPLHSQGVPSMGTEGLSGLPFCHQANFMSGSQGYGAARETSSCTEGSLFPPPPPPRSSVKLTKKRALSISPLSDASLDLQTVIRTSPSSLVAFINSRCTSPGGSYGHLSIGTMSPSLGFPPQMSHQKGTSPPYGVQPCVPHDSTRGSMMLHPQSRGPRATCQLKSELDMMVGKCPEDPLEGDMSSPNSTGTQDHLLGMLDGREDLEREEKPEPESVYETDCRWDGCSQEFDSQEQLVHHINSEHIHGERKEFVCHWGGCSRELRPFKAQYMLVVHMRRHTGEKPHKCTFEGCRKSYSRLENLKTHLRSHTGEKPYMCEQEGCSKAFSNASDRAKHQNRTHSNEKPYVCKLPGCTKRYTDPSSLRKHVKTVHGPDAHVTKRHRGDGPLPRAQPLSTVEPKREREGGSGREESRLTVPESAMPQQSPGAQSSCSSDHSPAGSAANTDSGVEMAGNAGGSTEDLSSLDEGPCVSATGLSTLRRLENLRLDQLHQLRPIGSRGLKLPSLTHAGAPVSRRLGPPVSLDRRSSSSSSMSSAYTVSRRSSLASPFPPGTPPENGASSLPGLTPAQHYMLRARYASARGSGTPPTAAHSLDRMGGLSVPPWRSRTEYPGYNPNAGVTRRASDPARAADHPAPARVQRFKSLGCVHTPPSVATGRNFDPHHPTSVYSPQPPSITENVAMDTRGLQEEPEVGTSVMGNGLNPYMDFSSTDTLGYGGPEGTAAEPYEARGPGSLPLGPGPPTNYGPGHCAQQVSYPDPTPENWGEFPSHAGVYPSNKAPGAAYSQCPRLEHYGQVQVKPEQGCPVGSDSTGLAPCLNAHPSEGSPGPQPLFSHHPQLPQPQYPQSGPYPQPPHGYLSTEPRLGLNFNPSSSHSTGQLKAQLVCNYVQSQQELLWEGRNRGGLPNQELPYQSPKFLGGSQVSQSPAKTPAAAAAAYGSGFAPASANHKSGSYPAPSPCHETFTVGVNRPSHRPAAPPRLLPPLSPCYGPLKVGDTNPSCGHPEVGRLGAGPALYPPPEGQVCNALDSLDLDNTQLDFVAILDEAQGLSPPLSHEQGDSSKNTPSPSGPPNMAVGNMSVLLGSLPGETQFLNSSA
The series is described as follows: Inhibition of GLI1 transcriptional activity in HH-responsive mouse NIH3T3 cells assessed as reduction in GLI1 protein expression at 5 uM incubated for 48 hrs in presence of SAG by Western blot analysis. In kind it is cell-based. In a few lines: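 Murine NIH3T3 cells given 100 nM SAG plus compound (5 μM) or DMSO for 48 h. Endogenous GLI1 protein measured by Western blot with HSP90 as loading control, band quantified against SAG-treated cells.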
For orientation: Immunoblotting shows a protein as a band on a membrane.

In series [5] the target is T2, Zinc finger protein GLI1 (Mus musculus). Put plainly: Inhibition of GLI1 transcriptional activity in HH-responsive mouse NIH3T3 cells assessed as reduction in SAG-induced luciferase activity at 5 uM incubated for 48 hrs by luciferase reporter gene assay relative to control. In kind it is cell-based. In a few lines: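 HH-responsive NIH3T3 cells carrying a GLI-dependent firefly luciferase reporter with renilla control, treated 48 h with 100 nM SAG plus compound (5 μM). Firefly/renilla ratio normalised to SAG-only cells set at 100%, reported as percent inhibition.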

Series [6] concerns the target T1, Zinc finger protein GLI1 (Homo sapiens). The series is described as follows: Inhibition of GLI1 transcriptional activity in human A375 cells assessed as downregulation of PTCH1 mRNA expression at 5 uM incubated for 48 hrs by qPCR analysis. In kind it is cell-based. The conditions noted are these: A-375. Put shortly: as §1
Series [7] deals with A-375. Put plainly: Antiproliferative activity against human A375 cells transfected with lentivrus-encoding shRNA against GLI2 assessed as reduction in cell viability incubated for 72 hrs by trypan blue or crystal violet staining based assay. In kind it is functional. In a few lines:
(§2)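 A375 melanoma cells transduced with control lentivirus (LV-c), LV-shGLI1 or LV-shGLI2, with knockdown checked by Western blot (HSP90 loading control). Cells treated with DMSO or compound at the indicated doses for 72 h, then viability read. Values are mean ± SD of at least three independent experiments.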

Series [8] deals with T1, Zinc finger protein GLI1 (Homo sapiens). The series is described as follows: Inhibition of GLI1 transcriptional activity in human A375 cells assessed as downregulation of Cyclin D1 mRNA expression at 5 uM incubated for 48 hrs by qPCR analysis. In kind it is cell-based. The note with it: A-375. Put shortly: as §1
Series [9] has the same target. The series is described as follows: Inhibition of GLI1 transcriptional activity in human A375 cells assessed as downregulation of GLI2 mRNA expression at 5 uM incubated for 48 hrs by qPCR analysis. In kind it is cell-based. The note with it: A-375. Put shortly:
as §1

For series [10], the system named is A-375. The series is described as follows: Antiproliferative activity against human A375 cells transfected with lentivrus-encoding shRNA against GLI1 assessed as reduction in cell viability incubated for 72 hrs by trypan blue or crystal violet staining based assay. In kind it is functional. Put shortly: as §2
The test system of the next series is Daoy. Put plainly: Antiproliferative activity against human DaOY cells assessed as reduction in cell viability incubated for 72 hrs by trypan blue or crystal violet staining based assay. The conditions noted are these: Homo sapiens, Daoy, 72 h; read-out: IC50. In kind it is functional.
The next series has as its system MCF-10A. Put plainly: Cytotoxicity against human MCF10A cells assessed as reduction in cell viability incubated for 72 hrs by trypan blue or crystal violet staining based assay.

The term IC50 denotes the point on the concentration scale where inhibition reaches its midpoint. The term inhibition denotes the relative decrease from the control value, in per cent. For the molecule `CCOC(=O)c1c(-c2ccccc2)csc1NC(NC(=O)CC)C(Cl)(Cl)Cl` (stereo not given), the 50% inhibitory concentration (IC50) came out at 4100 nM in the series on A-375 [1] and 6000 nM with Daoy. For the same molecule, the inhibition entry in series [2], in [3], in [4], in [6], in [8] and in series [9] was “Active” each time. Moreover, the inhibition in series [5] was found to be 42%. The result in the series with A-375 [7] and in the series on A-375 [10] was inactive. Further, in the series on MCF-10A, the Activity result was “Non-Toxic”.
With `O=C(NC1CCCc2ccccc21)c1cnn2c(C(F)(F)F)cc(-c3cccs3)nc12` (stereo not given), the IC50 with A-375 [1] was 1200 nM; with Daoy, 4400 nM. The inhibition result in series [2], in series [3], in series [4], in [6], in series [8] and in [9] was “Active” throughout. For the same molecule, the inhibition in series [5] came to 49%. The outcome with A-375 [7] and with A-375 [10] was inactive. Also, in the series on MCF-10A, the Activity result was “Non-Toxic”.
Turning to `COc1cc(OC)c2c(=O)c(-c3ccc(OCC=C(C)C)c(OCC=C(C)C)c3)coc2c1`, the IC50 in the series on A-375 [1] came to 400 nM; with Daoy it was 130 nM. Besides, the inhibition result in series [2], in series [3], in [4], in [6], in series [8] and in series [9] was “Active” throughout. In [5], the inhibition worked out at 46%. The result in the series with A-375 [7] and in the series with A-375 [10] was inactive.
